ChEMBL document CHEMBL1122013, “Inhibitors of gastric acid secretion: 3,4-diamino-1,2,5-thiadiazole 1-oxides and 1,1-dioxides as urea equivalents in a series of histamine H2-receptor antagonists” (J Med Chem, 1982)
Where “and” joins values, the source holds several entries; their conditions need not be identical. Equal values may be shown once.

Columns and labels:
[1] = Slope value of the compound
[2] = molecular target: Histamine H2 receptor (Cavia porcellus) (UniProt P47747); assay: In vitro inhibition of Histamine H2 receptor by measuring its ability to block dimaprit-stimulated chronotropic response of guinea pig atrium strips; format: tissue-based; conditions: Cardiac atrium
Sequence of Histamine H2 receptor (Cavia porcellus) (P47747 whole entry): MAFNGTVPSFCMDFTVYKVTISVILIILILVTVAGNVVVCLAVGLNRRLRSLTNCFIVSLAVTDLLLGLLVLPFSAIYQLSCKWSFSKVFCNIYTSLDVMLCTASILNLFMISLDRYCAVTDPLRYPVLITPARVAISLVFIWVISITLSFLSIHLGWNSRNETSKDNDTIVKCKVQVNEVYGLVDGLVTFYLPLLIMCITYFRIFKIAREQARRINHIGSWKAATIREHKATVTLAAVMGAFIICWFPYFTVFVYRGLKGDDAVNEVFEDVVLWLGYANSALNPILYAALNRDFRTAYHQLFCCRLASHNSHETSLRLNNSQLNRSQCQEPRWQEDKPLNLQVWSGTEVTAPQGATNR

[3] = test system: Canis familiaris; assay: Inhibition of acid output in dogs (iv); format: functional; conditions: Canis lupus familiaris
Method in brief: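 Dogs with gastric fistula under histamine stimulation. The compound is dissolved in aqueous vehicle with 1 equiv of HCl. It is given orally (po), or intravenously (iv) immediately before histamine. Acid secretion is measured over the period of maximum effect, 0-30 min after histamine. ED50 and confidence limits come from analysis of variance over four dose levels, with 3-5 dogs per dose.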

[4] = test system: Canis familiaris; assay: Inhibition of acid output in dogs (po); format: functional; conditions: Canis lupus familiaris
Method in brief: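 Dogs with a gastric fistula, stimulated with histamine, were dosed orally with compound solubilized in aqueous vehicle containing 1 equiv of HCl. Gastric secretion was measured over the period of maximum effectiveness (0-30 min after histamine). ED50 and confidence limits came from analysis of variance across four dose levels with 3-5 dogs per dose.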

[5] = Ratio (po/iv) value of the compound; format: functional
[6] = molecular target: Histamine H2 receptor (Cavia porcellus, UniProt P47747); assay: In vitro inhibition of Histamine H2 receptor by measuring its ability to block the histamine-stimulated adenylate cyclase of guinea pig hippocampal homogenate; format: tissue-based, Hippocampus
Sequence of Histamine H2 receptor (P47747 whole entry): as above

[7] = molecular target: Histamine H2 receptor (Cavia porcellus) (UniProt P47747); conditions: Cardiac atrium

SMILES	Slope [1]	-Log KB [2]	ED50 [3] [mg/kg]	ED50 [4] [mg/kg]	Ratio [5]	Ki [6] [nM]	-Log KB [7]
CN(C)Cc1ccc(CSCCNC2=NS(=O)(=O)N=C2N)o1	1.3 and 0.53						
N=C(N)Nc1nc(CSCCNc2n[s+]([O-])nc2N)cs1 (stereo not given)	0.85	8.17					
CN/C(=N\CCSCc1nc[nH]c1C)NC#N [CIMETIDINE]	0.9 and 0.78		1.84				
CN(C)Cc1ccc(CSCCNc2n[s+]([O-])nc2N)o1 (stereo not given)	1.1 and 0.55						
Cc1[nH]cnc1CSCCNc1n[s+]([O-])nc1N (stereo not given)	0.85	5.98					
CNc1n[s+]([O-])nc1NCCSCc1ccc(CN(C)C)o1 (stereo not given)	1.03	7.85	0.05	0.3	6		
Nc1n[s+]([O-])nc1NCCCOc1cccc(CN2CCCCC2)c1 (stereo not given)	1.4 and 1.73						
CNC(=C[N+](=O)[O-])NCCSCc1ccc(CN(C)C)o1 [RANITIDINE]	1.6 and 0.76		0.04	0.42	14	501	7.32
